Test [1] addresses T1, Cystic fibrosis transmembrane conductance regulator (Homo sapiens, UniProt P13569). The experiment in a line: Inhibition of human CFTR expressed in rat FRT cells coexpressing halide indicator YFP-H148Q assessed as inhibition of halide influx at 5 uM preincubated for 15 mins by FLIPR. The format is cell-based. Summed up:
(§1)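 FRT cells coexpressing human CFTR and YFP halide sensor, assayed 48 h after plating at confluence. After PBS washes, CFTR activated with 5 µM forskolin, 100 µM IBMX and 25 µM apigenin. Compound added 5 min later and incubated 15 min. Fluorescence read 2 s baseline, then 10 s after iodide-substituted PBS addition. Initial iodide influx rate obtained by nonlinear regression.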
Target sequence in this assay (P13569 whole entry, looked up): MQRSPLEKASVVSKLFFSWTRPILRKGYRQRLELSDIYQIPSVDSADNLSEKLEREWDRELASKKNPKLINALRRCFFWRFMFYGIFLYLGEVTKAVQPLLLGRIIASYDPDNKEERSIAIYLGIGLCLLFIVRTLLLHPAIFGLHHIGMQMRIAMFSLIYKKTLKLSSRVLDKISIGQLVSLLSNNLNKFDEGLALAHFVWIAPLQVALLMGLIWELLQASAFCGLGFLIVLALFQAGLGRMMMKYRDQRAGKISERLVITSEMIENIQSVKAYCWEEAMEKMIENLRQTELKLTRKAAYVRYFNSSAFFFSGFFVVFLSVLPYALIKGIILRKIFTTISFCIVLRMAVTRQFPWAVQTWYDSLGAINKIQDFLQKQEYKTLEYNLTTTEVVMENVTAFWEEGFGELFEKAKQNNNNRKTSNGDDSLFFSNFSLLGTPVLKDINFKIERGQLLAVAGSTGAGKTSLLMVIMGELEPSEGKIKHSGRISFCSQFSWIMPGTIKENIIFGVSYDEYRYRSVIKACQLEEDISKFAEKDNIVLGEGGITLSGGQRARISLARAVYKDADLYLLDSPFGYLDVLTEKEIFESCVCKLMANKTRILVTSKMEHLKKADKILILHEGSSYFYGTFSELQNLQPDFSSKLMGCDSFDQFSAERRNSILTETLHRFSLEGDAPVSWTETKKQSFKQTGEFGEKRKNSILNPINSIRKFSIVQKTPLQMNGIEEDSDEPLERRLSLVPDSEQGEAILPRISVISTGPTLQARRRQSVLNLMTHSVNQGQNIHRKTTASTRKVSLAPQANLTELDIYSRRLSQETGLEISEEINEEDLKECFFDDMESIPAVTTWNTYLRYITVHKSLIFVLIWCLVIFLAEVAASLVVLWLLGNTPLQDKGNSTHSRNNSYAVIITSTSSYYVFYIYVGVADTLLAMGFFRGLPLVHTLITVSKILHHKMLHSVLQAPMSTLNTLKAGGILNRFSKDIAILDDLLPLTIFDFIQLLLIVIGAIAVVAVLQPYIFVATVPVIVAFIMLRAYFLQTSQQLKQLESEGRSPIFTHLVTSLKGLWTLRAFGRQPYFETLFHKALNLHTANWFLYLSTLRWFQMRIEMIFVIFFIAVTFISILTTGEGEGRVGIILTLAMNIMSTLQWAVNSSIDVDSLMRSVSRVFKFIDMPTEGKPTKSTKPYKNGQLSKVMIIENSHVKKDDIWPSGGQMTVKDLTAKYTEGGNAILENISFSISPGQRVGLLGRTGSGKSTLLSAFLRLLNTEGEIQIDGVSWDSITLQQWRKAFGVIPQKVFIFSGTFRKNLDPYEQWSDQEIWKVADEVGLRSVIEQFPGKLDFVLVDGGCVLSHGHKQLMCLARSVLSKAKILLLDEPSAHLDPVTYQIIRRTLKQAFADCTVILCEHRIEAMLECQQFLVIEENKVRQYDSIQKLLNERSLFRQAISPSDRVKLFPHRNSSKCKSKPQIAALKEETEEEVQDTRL

For test [2], the target named is T1, Cystic fibrosis transmembrane conductance regulator. Description: Inhibition of human CFTR expressed in rat FRT cells coexpressing halide indicator YFP-H148Q assessed as inhibition of halide influx at 25 uM preincubated for 15 mins by FLIPR. The format is cell-based. Summed up:
as §1
Target sequence in this assay (P13569 whole entry, looked up): as above

Test [3] has the same target. Description: Inhibition of CFTR in nonpermeabilized human bronchial epithelial cells assessed as inhibition of forskolin and IBMX-induced chloride current at by short-circuit current analysis. The format is cell-based, Epithelial cell. Summed up: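 Ussing chamber short-circuit current in nonpermeabilized primary human bronchial epithelial cells on inserts; Krebs-bicarbonate both sides, bubbled with 5% CO2 in air, 37 °C. CFTR maximally activated by 10 µM forskolin plus 100 µM IBMX, then inhibitor added; current recorded continuously with voltage clamp.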
Target sequence in this assay (P13569 whole entry): as the sequence (P13569 whole entry, looked up) above

In test [4] the test system is CHO-K1. Description: Effect on basal cAMP production in CHOK1 cells at 10 uM. The format is functional, cell-based. The following applies: Cricetulus griseus. In short, it runs like this:
(§2)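 cAMP measured in CHO-K1 cells under basal conditions and after 20 µM forskolin, with or without compound at 10 µM; SE, n = 4.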
(Cyclic AMP is a second messenger, typically raised through Gs and lowered through Gi signalling.)

Test [5] has as its system Kidney. The experiment in a line: Reduction in fluid accumulation in 3 days 8-Br-cAMP treated embryonic mouse kidney organ culture model of polycystic kidney disease at 5 uM after 1 or 2 days by transmission light microscopy. The format is functional, tissue-based. Summed up: (§3)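 E13.5 mouse metanephroi in defined organ-culture medium with 100 µM 8-Br-cAMP, changed every 12 h, 37 °C. Compound (5 µM) added at day 3 to kidneys with preformed cysts. Cyst area fraction by transmission light microscopy at day 5, six kidneys, SE.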

For test [6], the system named is Kidney. Description: Inhibition of cyst formation in 8-Br-cAMP treated embryonic mouse kidney organ culture model of polycystic kidney disease at 5 uM by transmission light microscopy. The format is functional, tissue-based. Summed up: (§4)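 E13.5 mouse metanephroi cultured on porous inserts in defined DMEM/Ham's F-12 (insulin, transferrin, selenium, prostaglandin E, T3) at 37 °C. Medium with 100 µM 8-Br-cAMP, with or without compound, replaced every 12 h. After 4 days, cyst area fraction measured by transmission light microscopy (SE, 6–8 kidneys), or paraffin sections H&E-stained (three kidneys per condition).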

Test [7] relates to Kidney. The experiment in a line: Inhibition of cyst formation in 8-Br-cAMP treated embryonic mouse kidney organ culture model of polycystic kidney disease at 0.5 uM by transmission light microscopy. The format is functional. In short, it runs like this:
as §4

Test [8] concerns Epithelial cell. The experiment in a line: Inhibition of calcium-activated chloride channel in CFTR deficient human bronchial epithelial cells assessed as inhibition of UTP-induced chloride current at 10 uM. The format is cell-based. In short, it runs like this:
(§5)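 Ussing-chamber short-circuit current in cystic fibrosis (CFTR-deficient) human bronchial epithelial cells, Krebs-bicarbonate both sides, 5% CO2 in air, 37 °C. ENaC blocked with 10 µM amiloride. Calcium-activated chloride channels stimulated with 100 µM UTP, compound added as indicated.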

In test [9] the test system is CHO-K1. Description: Effect on forskolin-induced cAMP production in CHOK1 cells at 10 uM. The following applies: Cricetulus griseus. The format is functional, cell-based. Summed up:
as §2

Test [10] has as its system Epithelial cell. Description: Inhibition of calcium-activated chloride channel in CFTR deficient human bronchial epithelial cells assessed as inhibition of UTP-induced chloride current at 20 uM. The format is cell-based. Summed up: as §5
For test [11], the system named is Kidney. Description: Reduction in cyst size in 8-Br-cAMP treated embryonic mouse kidney organ culture model of polycystic kidney disease by hematoxylin and eosin staining after 4 days. The format is functional, tissue-based. In short, it runs like this: as §4
In test [12] the test system is Kidney. The experiment in a line: Reduction in size of preformed cysts in 8-Br-cAMP treated embryonic mouse kidney organ culture model of polycystic kidney disease by transmission light microscopy. The format is functional, tissue-based. In short, it runs like this: as §3
Test [13] concerns the target T1, Cystic fibrosis transmembrane conductance regulator. The following applies: T84, 10 uM.
Target sequence in this assay (P13569 whole entry, looked up): as above
The subject of test [14] is Kidney. Description: Inhibition of cyst formation in 8-Br-cAMP treated embryonic mouse kidney organ culture model of polycystic kidney disease at 2.5 uM by transmission light microscopy. The format is functional, tissue-based. In short, it runs like this: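 E13.5 mouse metanephroi cultured on porous inserts in defined DMEM/Ham's F-12 (insulin, transferrin, selenium, prostaglandin E, T3) at 37 °C. Medium with 100 µM 8-Br-cAMP, with or without inhibitor, replaced every 12 h. After 4 days, transmission light micrographs scored as fractional kidney area occupied by cysts (6–8 kidneys, SE).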

Test [15] concerns Kidney. The experiment in a line: Reduction in cyst expansion in 8-Br-cAMP treated embryonic mouse kidney organ culture model of polycystic kidney disease by transmission light microscopy. The format is functional, tissue-based. Summed up:
as §4

The target in test [16] is T1, Cystic fibrosis transmembrane conductance regulator. The experiment in a line: Inhibition of human CFTR expressed in rat FRT cells assessed as inhibition of CPT-cAMP-induced apical membrane current in presence of transepithelial chloride gradient and basolateral membrane permeabilization with amphotericin B by short-circuit current analysis. The format is cell-based. In short, it runs like this: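 FRT cells stably coexpressing human wild-type CFTR, mounted in Ussing chambers. Apical 75 mM NaCl/75 mM Na gluconate, basolateral 150 mM NaCl (pH 7.3), basolateral membrane permeabilized with 250 µg/mL amphotericin B, air-bubbled, 37 °C. CFTR activated by 100 µM CPT-cAMP, then increasing inhibitor concentrations added cumulatively. Apical current recorded continuously; dose–response, SE n = 4.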
Target sequence in this assay (P13569 whole entry): as the sequence (P13569 whole entry, looked up) above

Test [17] shares this target. The settings on record: FRT, 0.5 uM.
Target sequence in this assay (P13569 whole entry, looked up): as above
Test [18] has the same target. The following applies: Epithelial cell, 10 uM.
Target sequence in this assay (P13569 whole entry, looked up): as above
Test [19] has the same target. Description: Inhibition of CFTR. Summed up:
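Ussing-chamber apical membrane current in CFTR-expressing FRT cells under a chloride gradient: apical 75 mM NaCl/75 mM Na gluconate, basolateral 150 mM NaCl, pH 7.3. Basolateral membrane permeabilized with 250 µg/mL amphotericin B, air-bubbled, 37 °C. CFTR activated by 100 µM CPT-cAMP, then compound added at increasing concentrations. Dose–response, SE n = 4.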
Target sequence in this assay (P13569 whole entry): as the sequence (P13569 whole entry, looked up) above

pIC50: −log10 of the molar value. Calls of active or inactive are those of the source. The calls are words filed in the database; no cut-off is given here.

As for `COc1cccc(C2Nc3ccccc3-n3c(-c4cccc(C)c4)c4c(=O)n(C)c(=O)n(C)c4c32)c1` (stereo unspecified), the results for the inhibition in test [1] and in [2] were 73% and 98%, respectively.
`Cc1ccc(C2Nc3ccccc3-n3c(-c4ccccc4)c4c(=O)n(C)c(=O)n(C)c4c32)o1` (stereo unspecified): the pIC50 in [3] was greater than 6.00; in test [16] it was 7.05. Further, the result in the test with CHO-K1 [4], in the test with Epithelial cell [8], with CHO-K1 [9] and in the test on Epithelial cell [10] was inactive. Also, the inhibition result with Kidney [5], with Kidney [11] and with Kidney [14] was “Active” throughout. For the same compound, the result in the test on Kidney [6], in the test with Kidney [12] and in the test on Kidney [15] was Active. The inhibition was 87% in [1]; 100% in test [13]; 65% in [17]; 100% in [18]; 97% in test [2]. Testing at 0.5 µM in the test on Kidney [7] gave an inhibition of 60%.
In the case of `COc1cccc(C2Nc3ccccc3-n3c(-c4ccccc4)c4c(=O)n(C)c(=O)n(C)c4c32)c1` (stereo unspecified), the inhibition in test [1] was determined as 63%; in test [2], 86%.
Take `O=C(CNc1ccc2ccccc2c1)N/N=C/c1cc(Br)c(O)c(Br)c1O`: the pIC50 in [19] was 5.30.
With `Cc1ccc(C2Nc3cc(C)c(C)cc3-n3c(-c4ccccc4)c4c(=O)n(C)c(=O)n(C)c4c32)o1` (stereo unspecified), the inhibition in test [1] worked out at 84%; in [2], 90%.
Taken in the same sequence, the figures for `Cn1c(=O)c2c(-c3ccccc3)n3c(c2n(C)c1=O)C(c1cccc(F)c1F)Nc1ccccc1-3` (stereo unspecified) were 72% and 93%.
`Cn1c(=O)c2c(-c3ccccc3F)n3c(c2n(C)c1=O)C(c1cccc(Cl)c1)Nc1ccccc1-3` (stereo unspecified): the inhibition in test [1] stood at 70%; in [2] it was 98%.
Taken in the same sequence, the figures for `Cc1ccc(C2Nc3ccccc3-n3c(-c4ccccc4C)c4c(=O)n(C)c(=O)n(C)c4c32)o1` (stereo unspecified) were 86% and 97%.
Taken in the same sequence, the figures for `Cc1cccc(-c2c3c(=O)n(C)c(=O)n(C)c3c3n2-c2ccccc2NC3c2ccccc2F)c1` (stereo unspecified) were 67% and 80%.
`COc1cccc(C2Nc3ccccc3-n3c(-c4ccccc4F)c4c(=O)n(C)c(=O)n(C)c4c32)c1` (stereo unspecified): the figures for the inhibition in test [1] and in test [2] were 62% and 97%, respectively.
On the same counts, the results for `Cn1c(=O)c2c(-c3ccccc3)n3c(c2n(C)c1=O)C(c1ccc(O)cc1)Nc1ccccc1-3` (stereo unspecified) are 64% and 86%.
On the same counts, the results for `COc1cccc(C2Nc3ccccc3-n3c(-c4ccccc4C)c4c(=O)n(C)c(=O)n(C)c4c32)c1` (stereo unspecified) are 62% and 94%.
As to `O=C(O)c1ccc(/C=C2\SC(=S)N(c3cccc(C(F)(F)F)c3)C2=O)cc1`, the pIC50 in test [19] was 6.52.
For the compound `Cc1cccc(-c2c3c(=O)n(C)c(=O)n(C)c3c3n2-c2ccccc2NC3c2cccc(F)c2)c1` (stereo unspecified), the inhibition came to 53% in [1] and 93% in test [2].
Consider `Cc1cccc(-c2c3c(=O)n(C)c(=O)n(C)c3c3n2-c2ccccc2NC3c2cccc([N+](=O)[O-])c2F)c1` (stereo unspecified), for which the inhibition in test [1] was 61%; in test [2], 94%.
With `Cc1ccc(C2Nc3cc(C)c(C)cc3-n3c(-c4ccccc4F)c4c(=O)n(C)c(=O)n(C)c4c32)o1` (stereo unspecified), the inhibition in [1] turned out to be 80%; in test [2], 87%.
On the same counts, the results for `Cn1c(=O)c2c(-c3ccccc3)n3c(c2n(C)c1=O)C(c1ccccc1F)Nc1ccccc1-3` (stereo unspecified) are 61% and 81%.
As to `Cc1ccccc1-c1c2c(=O)n(C)c(=O)n(C)c2c2n1-c1ccccc1NC2c1cccc([N+](=O)[O-])c1` (stereo unspecified), the inhibition came out at 64% in test [1] and 96% in test [2].
Taken in the same sequence, the figures for `Cc1ccccc1-c1c2c(=O)n(C)c(=O)n(C)c2c2n1-c1ccccc1NC2c1ccccc1` (stereo unspecified) were 51% and 97%.
In the case of `Cn1c(=O)c2c(-c3ccccc3)n3c(c2n(C)c1=O)C(c1ccccc1)Nc1ccccc1-3` (stereo unspecified), the inhibition in test [1] turned out to be 61%; in test [2], 92%.
On the same counts, the results for `COc1cc(O)ccc1C1Nc2ccccc2-n2c(-c3ccccc3)c3c(=O)n(C)c(=O)n(C)c3c21` (stereo unspecified) are 5% and 56%.
For `Cc1cccc(-c2c3c(=O)n(C)c(=O)n(C)c3c3n2-c2ccccc2NC3c2ccc(O)cc2)c1` (stereo unspecified), the inhibition in test [1] came out at 71%; in test [2] it was 94%.
`Cc1cccc(C2Nc3ccccc3-n3c(-c4ccccc4C)c4c(=O)n(C)c(=O)n(C)c4c32)c1` (stereo unspecified): the results for the inhibition in [1] and in [2] were 46% and 100%, respectively.
Taken in the same sequence, the figures for `Cc1cc2c(cc1C)-n1c(-c3ccccc3)c3c(=O)n(C)c(=O)n(C)c3c1C(c1ccc(O)cc1)N2` (stereo unspecified) were 80% and 99%.
As to `Cn1c(=O)c2c(-c3ccccc3)n3c(c2n(C)c1=O)C(c1cccc([N+](=O)[O-])c1)Nc1ccccc1-3` (stereo unspecified), the inhibition is 60% in [1] and 90% in [2].
On the same counts, the results for `Cc1cccc(-c2c3c(=O)n(C)c(=O)n(C)c3c3n2-c2ccccc2NC3c2ccc(C)o2)c1` (stereo unspecified) are 82% and 98%.

The term inhibition denotes the relative decrease from the control value, in per cent. A word on the pIC50: it is −log10 of the IC50, conventionally taken in molar units.

These data come from ChEMBL document CHEMBL1221227, “Nanomolar potency pyrimido-pyrrolo-quinoxalinedione CFTR inhibitor reduces cyst size in a polycystic kidney disease model” (J Med Chem, 2009).
